Assays:
[1] = Cmax in Sprague-Dawley rat at 1 mg/kg, iv measured up to 8 hrs by LC-MS/MS analysis; assay type: ADME, organism-based; conditions: in vivo
[2] = Inhibition of PRKX/PRKY in human HeLa cells lysate at 50 uM pre incubated for 15 mins followed by ADP acyl phosphate probe addition and measured after 10 mins by LC-MS/MS analysis relative to control; conditions: 25 min, condition cancer
[3] = molecular target: Tyrosine-protein kinase ABL (Homo sapiens, UniProt P00519+P42684); assay: Inhibition of ABL1/2 in human HeLa cells lysate pre incubated for 15 mins followed by ATP acyl phosphate probe addition and measured after 10 mins by LC-MS/MS analysis; assay type: subcellular
Summary of the method: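 HeLa cell lysates (5 mg/mL total protein) were preincubated with inhibitor at 0, 0.8, 2, 10 or 50 μM for 15 min. ATP or ADP acylphosphate probe was then added (5 μM final) for 10 min, and reactions were stopped with urea. Up to four fragment ions per kinase probe-peptide were quantified by targeted MS. % inhibition was taken relative to untreated lysate. Run in duplicate.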

[4] = molecular target: T1, Serine/threonine-protein kinase Chk1 (Homo sapiens) (UniProt O14757); assay: Inhibition of CHK1 in human HeLa cells lysate at 10 uM pre incubated for 15 mins followed by ATP acyl phosphate probe addition and measured after 10 mins by LC-MS/MS analysis relative to control; assay type: subcellular; conditions: time 25.0 min
T1 sequence (whole entry): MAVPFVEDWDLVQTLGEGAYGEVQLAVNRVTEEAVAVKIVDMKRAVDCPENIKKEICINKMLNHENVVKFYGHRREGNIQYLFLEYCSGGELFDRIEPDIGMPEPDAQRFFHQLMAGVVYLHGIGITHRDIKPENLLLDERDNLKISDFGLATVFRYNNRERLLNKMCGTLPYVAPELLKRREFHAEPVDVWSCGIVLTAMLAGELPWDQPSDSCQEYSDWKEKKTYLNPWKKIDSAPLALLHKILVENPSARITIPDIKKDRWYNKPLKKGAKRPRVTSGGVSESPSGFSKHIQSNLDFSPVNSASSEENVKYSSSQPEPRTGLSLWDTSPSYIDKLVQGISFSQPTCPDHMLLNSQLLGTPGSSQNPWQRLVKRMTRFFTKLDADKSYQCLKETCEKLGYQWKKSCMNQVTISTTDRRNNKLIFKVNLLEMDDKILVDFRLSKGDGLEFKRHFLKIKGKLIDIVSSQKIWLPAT

[5] = molecular target: Cyclin-dependent kinase 2 (Homo sapiens, UniProt P24941); assay: Inhibition of CDK2 K1 site in human HeLa cells lysate at 10 uM pre incubated for 15 mins followed by ATP acyl phosphate probe addition and measured after 10 mins by LC-MS/MS analysis relative to control; assay type: subcellular; conditions: time 25.0 min
Summary of the method: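 KiNativ profiling in HeLa lysate (5 mg/mL total protein). Lysate incubated 15 min with inhibitor at 50, 10, 2, 0.8 or 0 μM. ATP or ADP acylphosphate probe then added (5 μM final) and reacted 10 min. Reaction stopped with urea and analysed by targeted MS, using up to four fragment ions per kinase peptide-probe conjugate. % inhibition taken against untreated lysate. Run in duplicate.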

[6] = molecular target: Serine/threonine-protein kinase DCLK1 (Homo sapiens) (UniProt O15075); assay: Inhibition of DCAMKL1 (unknown origin) assessed as remaining activity at 10 uM by ATP-competition binding assay relative to control
Sequence of Serine/threonine-protein kinase DCLK1 (Homo sapiens) (O15075 whole entry): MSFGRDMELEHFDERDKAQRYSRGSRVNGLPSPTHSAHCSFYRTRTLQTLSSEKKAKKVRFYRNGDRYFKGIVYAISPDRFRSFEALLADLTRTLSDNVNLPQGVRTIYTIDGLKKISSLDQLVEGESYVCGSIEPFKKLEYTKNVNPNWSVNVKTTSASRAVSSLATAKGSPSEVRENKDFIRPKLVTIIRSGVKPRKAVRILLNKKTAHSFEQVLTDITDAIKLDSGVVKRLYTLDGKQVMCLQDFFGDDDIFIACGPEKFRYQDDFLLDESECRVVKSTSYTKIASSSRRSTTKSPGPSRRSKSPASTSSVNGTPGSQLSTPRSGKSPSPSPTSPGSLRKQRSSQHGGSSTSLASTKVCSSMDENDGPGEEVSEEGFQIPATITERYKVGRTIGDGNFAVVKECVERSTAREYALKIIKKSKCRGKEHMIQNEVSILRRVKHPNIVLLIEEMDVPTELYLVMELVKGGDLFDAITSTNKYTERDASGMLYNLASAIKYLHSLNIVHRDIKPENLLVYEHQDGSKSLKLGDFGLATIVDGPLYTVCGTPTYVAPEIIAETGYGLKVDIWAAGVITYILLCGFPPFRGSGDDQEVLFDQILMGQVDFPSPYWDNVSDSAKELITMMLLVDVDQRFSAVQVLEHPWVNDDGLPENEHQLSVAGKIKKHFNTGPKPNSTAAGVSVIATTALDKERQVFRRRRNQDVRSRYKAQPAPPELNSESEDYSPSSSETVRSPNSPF

IKK epsilon/TBK1 = IKK epsilon/TBK1 (Homo sapiens, UniProt Q14164+Q9UHD2); assay: Inhibition of IKKE/TBK1 in human HeLa cells lysate pre incubated for 15 mins followed by ADP acyl phosphate probe addition and measured after 10 mins by LC-MS/MS analysis; assay type: subcellular
Sequence of IKK epsilon/TBK1 (Q14164 whole entry): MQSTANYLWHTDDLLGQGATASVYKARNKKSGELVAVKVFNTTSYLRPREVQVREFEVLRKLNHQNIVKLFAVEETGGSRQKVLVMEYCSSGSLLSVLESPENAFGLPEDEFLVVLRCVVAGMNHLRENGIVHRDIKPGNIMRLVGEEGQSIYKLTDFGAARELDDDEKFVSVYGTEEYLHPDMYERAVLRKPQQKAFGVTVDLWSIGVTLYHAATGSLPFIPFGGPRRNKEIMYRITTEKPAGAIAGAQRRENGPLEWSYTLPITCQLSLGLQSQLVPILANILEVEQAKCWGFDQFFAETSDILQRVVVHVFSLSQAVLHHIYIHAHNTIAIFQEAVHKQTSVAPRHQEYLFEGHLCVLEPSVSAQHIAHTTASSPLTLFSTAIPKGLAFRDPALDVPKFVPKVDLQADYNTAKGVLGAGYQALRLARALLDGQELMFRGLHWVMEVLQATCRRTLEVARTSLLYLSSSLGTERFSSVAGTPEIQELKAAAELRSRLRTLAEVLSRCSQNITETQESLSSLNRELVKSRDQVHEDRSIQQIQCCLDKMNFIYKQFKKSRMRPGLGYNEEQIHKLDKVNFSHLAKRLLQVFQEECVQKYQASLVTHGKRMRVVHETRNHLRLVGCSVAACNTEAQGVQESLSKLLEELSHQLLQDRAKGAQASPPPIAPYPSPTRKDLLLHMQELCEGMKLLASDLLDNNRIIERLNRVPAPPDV
Sequence of IKK epsilon/TBK1 (Q9UHD2 whole entry): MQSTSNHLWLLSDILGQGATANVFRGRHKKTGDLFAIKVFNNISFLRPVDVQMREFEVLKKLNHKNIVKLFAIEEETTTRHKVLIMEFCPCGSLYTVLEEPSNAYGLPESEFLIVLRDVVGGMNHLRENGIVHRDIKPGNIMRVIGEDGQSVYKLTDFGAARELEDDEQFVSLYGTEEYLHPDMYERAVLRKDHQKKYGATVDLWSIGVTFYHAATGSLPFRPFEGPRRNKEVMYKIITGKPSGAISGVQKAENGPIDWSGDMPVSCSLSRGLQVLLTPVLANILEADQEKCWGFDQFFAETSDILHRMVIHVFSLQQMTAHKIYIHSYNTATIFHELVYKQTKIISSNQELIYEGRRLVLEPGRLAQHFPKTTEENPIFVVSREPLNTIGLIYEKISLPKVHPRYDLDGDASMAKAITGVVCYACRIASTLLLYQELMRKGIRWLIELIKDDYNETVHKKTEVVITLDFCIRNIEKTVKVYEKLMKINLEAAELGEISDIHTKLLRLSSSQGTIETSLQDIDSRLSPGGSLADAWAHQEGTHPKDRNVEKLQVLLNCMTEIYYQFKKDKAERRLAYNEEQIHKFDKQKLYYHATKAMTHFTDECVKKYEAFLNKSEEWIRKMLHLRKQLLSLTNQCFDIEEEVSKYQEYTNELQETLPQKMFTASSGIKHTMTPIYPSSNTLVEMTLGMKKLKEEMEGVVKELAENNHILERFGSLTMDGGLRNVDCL

[7] = Plasma concentration in C57Bl/6 mouse at 50 mg/kg, ip administered for 8 day and measured 8 hr post last dose by LC-MS/MS analysis; assay type: ADME, organism-based
[8] = molecular target: STE20-like serine/threonine-protein kinase (Homo sapiens, UniProt Q9H2G2); assay: Inhibition of SLK in human HeLa cells lysate pre incubated for 15 mins followed by ADP acyl phosphate probe addition and measured after 10 mins by LC-MS/MS analysis; assay type: subcellular
[9] = molecular target: Serine/threonine-protein kinase 10 (Homo sapiens, UniProt O94804); assay: Inhibition of LOK in human HeLa cells lysate pre incubated for 15 mins followed by ADP acyl phosphate probe addition and measured after 10 mins by LC-MS/MS analysis; assay type: subcellular
Sequence of Serine/threonine-protein kinase 10 (O94804 whole entry): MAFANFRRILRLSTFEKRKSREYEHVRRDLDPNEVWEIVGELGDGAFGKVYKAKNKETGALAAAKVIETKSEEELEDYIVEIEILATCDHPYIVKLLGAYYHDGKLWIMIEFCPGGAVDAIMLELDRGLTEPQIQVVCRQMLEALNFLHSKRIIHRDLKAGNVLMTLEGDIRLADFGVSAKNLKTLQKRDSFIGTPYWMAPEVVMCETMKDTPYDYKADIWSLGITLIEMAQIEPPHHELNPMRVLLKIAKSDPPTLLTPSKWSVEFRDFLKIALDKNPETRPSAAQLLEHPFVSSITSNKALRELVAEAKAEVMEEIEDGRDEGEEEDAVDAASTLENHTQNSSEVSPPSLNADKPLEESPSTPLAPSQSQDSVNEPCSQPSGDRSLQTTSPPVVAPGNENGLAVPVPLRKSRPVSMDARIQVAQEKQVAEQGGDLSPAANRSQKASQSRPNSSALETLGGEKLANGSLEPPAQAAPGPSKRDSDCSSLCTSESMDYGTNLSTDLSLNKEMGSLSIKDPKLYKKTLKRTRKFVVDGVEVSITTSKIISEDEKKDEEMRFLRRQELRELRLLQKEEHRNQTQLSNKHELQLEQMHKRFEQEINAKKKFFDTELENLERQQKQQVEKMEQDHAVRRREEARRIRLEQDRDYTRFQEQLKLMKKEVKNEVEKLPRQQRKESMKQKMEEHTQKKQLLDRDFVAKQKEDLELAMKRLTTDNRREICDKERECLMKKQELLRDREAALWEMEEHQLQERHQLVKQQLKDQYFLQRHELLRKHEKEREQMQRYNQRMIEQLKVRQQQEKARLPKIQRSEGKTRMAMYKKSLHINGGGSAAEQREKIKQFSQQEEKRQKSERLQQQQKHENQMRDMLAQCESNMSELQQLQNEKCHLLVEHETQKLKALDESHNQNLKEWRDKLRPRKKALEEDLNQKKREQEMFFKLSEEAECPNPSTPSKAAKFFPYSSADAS

[10] = molecular target: T2, Non-receptor tyrosine-protein kinase TNK1 (Homo sapiens) (UniProt Q13470); assay: Inhibition of TNK1 in human HeLa cells lysate at 50 uM pre incubated for 15 mins followed by ADP acyl phosphate probe addition and measured after 10 mins by LC-MS/MS analysis relative to control; assay type: subcellular; conditions: time 25.0 min
T2 sequence (whole entry): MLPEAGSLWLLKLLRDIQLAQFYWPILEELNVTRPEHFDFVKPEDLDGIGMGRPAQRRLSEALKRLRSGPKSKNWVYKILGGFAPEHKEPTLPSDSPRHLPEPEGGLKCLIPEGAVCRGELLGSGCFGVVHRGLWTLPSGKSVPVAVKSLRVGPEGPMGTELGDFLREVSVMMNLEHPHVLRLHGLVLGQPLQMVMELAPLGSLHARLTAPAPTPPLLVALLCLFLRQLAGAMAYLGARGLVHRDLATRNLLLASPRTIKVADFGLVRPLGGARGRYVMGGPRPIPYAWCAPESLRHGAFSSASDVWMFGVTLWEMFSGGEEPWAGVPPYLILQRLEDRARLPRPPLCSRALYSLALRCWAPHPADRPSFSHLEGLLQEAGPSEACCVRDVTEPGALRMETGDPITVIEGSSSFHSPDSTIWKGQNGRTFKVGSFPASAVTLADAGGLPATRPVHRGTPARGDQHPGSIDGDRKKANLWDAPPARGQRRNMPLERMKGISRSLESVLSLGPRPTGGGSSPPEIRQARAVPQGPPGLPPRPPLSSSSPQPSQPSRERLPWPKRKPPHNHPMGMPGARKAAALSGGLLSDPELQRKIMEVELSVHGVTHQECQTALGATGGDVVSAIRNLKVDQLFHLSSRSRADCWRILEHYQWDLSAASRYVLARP

[11] = Inhibition of MSK1/2 in human HeLa cells lysate pre incubated for 15 mins followed by ATP acyl phosphate probe addition and measured after 10 mins by LC-MS/MS analysis; assay type: subcellular
[12] = molecular target: Ribosomal protein S6 kinase alpha-3 (Homo sapiens, UniProt P51812); assay: Inhibition of RSK2 domain 1 active form in human HeLa cells lysate at 50 uM pre incubated for 15 mins followed by ATP acyl phosphate probe addition and measured after 10 mins by LC-MS/MS analysis relative to control; assay type: subcellular; conditions: time 25.0 min
Sequence of Ribosomal protein S6 kinase alpha-3 (P51812 whole entry, the tested form may be a part): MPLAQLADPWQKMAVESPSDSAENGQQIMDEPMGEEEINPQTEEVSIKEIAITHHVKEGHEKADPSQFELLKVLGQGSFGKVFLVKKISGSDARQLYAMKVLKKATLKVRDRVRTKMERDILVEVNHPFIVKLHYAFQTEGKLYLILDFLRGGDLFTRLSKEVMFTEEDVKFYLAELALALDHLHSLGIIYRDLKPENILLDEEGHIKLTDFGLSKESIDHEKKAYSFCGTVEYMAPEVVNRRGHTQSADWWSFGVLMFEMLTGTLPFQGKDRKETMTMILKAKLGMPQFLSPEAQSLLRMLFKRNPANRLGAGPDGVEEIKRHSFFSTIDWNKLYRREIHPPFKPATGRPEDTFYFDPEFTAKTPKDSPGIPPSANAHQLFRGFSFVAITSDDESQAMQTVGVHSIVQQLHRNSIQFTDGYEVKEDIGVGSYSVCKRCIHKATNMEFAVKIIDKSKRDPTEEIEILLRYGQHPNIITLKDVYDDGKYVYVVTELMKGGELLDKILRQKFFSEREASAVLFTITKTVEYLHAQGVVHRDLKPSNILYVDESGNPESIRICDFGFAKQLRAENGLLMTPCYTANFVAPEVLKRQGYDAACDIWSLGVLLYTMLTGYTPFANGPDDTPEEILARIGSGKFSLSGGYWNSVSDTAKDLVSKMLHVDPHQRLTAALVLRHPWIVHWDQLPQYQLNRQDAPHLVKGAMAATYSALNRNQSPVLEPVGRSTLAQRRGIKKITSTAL

[13] = molecular target: Mitogen-activated protein kinase kinase kinase 4 (Homo sapiens, UniProt Q9Y6R4); assay: Inhibition of MAP3K4 in human HeLa cells lysate pre incubated for 15 mins followed by ATP acyl phosphate probe addition and measured after 10 mins by LC-MS/MS analysis; assay type: subcellular
[14] = molecular target: Ribosomal protein S6 kinase alpha-1 (Homo sapiens, UniProt Q15418); assay: Inhibition of RSK1 domain 2 in human HeLa cells lysate at 10 uM pre incubated for 15 mins followed by ATP acyl phosphate probe addition and measured after 10 mins by LC-MS/MS analysis relative to control; assay type: subcellular; conditions: time 25.0 min
Sequence of Ribosomal protein S6 kinase alpha-1 (Q15418 whole entry, the tested form may be a part): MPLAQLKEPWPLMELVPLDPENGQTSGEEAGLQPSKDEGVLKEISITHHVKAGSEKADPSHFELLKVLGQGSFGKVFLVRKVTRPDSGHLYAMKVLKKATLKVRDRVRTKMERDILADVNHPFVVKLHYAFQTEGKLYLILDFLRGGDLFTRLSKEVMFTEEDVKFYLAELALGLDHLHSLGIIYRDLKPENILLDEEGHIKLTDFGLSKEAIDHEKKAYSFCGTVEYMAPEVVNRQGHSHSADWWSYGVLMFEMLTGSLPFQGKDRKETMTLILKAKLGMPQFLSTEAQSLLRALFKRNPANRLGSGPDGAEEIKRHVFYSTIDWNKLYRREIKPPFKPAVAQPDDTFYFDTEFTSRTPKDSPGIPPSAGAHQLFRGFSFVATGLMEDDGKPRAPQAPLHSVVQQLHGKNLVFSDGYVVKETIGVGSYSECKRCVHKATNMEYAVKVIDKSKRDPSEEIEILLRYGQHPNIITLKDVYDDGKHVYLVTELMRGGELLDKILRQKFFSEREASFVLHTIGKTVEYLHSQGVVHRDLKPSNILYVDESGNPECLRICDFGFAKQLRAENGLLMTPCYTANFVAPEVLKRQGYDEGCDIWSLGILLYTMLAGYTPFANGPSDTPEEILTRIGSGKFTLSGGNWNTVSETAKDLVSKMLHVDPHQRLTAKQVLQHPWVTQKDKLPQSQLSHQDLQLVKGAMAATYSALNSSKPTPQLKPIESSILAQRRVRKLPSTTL

## CCOc1cc(N2CCC(O)CC2)ccc1Nc1ncc2c(n1)N(C)c1ccccc1C(=O)N2C
[1]
  Cmax: 0.927 µM
[2]
  inhibition at 50 µM: -27.3%
[3]
  IC50: > 50 µM
[4]
  inhibition: -9.9%
[5]
  inhibition: -9.1%
[6]
  Activity: 0.9%
IKK epsilon/TBK1
  IC50: > 50 µM
[7]
  concentration at 192 h: 12.8 µM
[8]
  IC50: > 50 µM
[9]
  IC50: > 50 µM
[10]
  inhibition: 82.2%
[11]
  IC50: > 50 µM
[12]
  inhibition: 11.5%
[13]
  IC50: > 50 µM
[14]
  inhibition: 20.9%
